Assay results: ChEMBL document CHEMBL4033657, “N-Aryl-N'-ethyleneaminothioureas effectively inhibit acetylcholinesterase 1 from disease-transmitting mosquitoes” (Eur J Med Chem, 2017)
pIC50: −log10 of the molar value.

Key:
Anopheles gambiae [1] = experiment: Insecticidal activity against 3rd instar larvae of Anopheles gambiae Kisumu assessed as mortality at 25 uM administered via de-chlorinated tap water after 48 hrs; assay type: functional
Anopheles gambiae [2] = experiment: Insecticidal activity against 3rd instar larvae of Anopheles gambiae Kisumu assessed as mortality at 25 uM administered via de-chlorinated tap water after 24 hrs; assay type: functional
In short: (§1)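 Kenyan strains were reared at 27-28 °C, about 80% humidity, 12/12 h light. Per compound and concentration, 25 third-instar larvae were placed in 100 ml de-chlorinated water containing the compound and kept under insectary conditions. The negative control was plain water; the positive control was propoxur at 25 µM. Mortality was scored at 24 h; 75 treated and 50 control larvae in total.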

Anopheles gambiae [3] = experiment: Insecticidal activity against five days old adult Anopheles gambiae Kisumu assessed as mortality at 6.25 ng applied topically on upper part of pronotum after 24 hrs; assay type: functional
Aedes aegypti [4] = experiment: Insecticidal activity against five days old adult Aedes aegypti Mombasa assessed as mortality at 2 mM applied topically on upper part of pronotum after 24 hrs (reference value: 2 to 10%); assay type: functional; settings: topical
Acetylcholinesterase [5] = molecular target: T1, Acetylcholinesterase (Anopheles gambiae, UniProt Q869C3); experiment: Inhibition of recombinant full length Anopheles gambiae AChE1 expressed in baculovirus-infected Sf9 insect cells using acetylthiocholine iodide as substrate measured over 60 secs by Ellman's method
[6] = Inhibition of recombinant full length Aedes aegypti AChE1 expressed in baculovirus-infected Sf9 insect cells using acetylthiocholine iodide as substrate measured over 60 secs by Ellman's method
In short: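 Secreted, non-purified recombinant enzyme in growth medium, tested as enzyme source. Ellman assay at 30 °C in 0.1 M phosphate buffer pH 7.4 with 0.2 mM DTNB and 1 mM acetylthiocholine iodide; A412 followed over 60 s. Compound (100 mM DMSO stock) tested at eight concentrations, maximum 1 mM. Activity set relative to eight uninhibited controls per plate; IC50 from three-parameter variable-slope fit; 2-3 independent replicates.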

Acetylcholinesterase [7] = molecular target: Acetylcholinesterase (Homo sapiens, UniProt P22303); experiment: Inhibition of recombinant human AChE expressed in HEK293F cells using acetylthiocholine iodide as substrate measured over 60 secs by Ellman's method; set-up: species or system HEK293
[8] = Selectivity ratio of IC50 for recombinant human AChE expressed in HEK293F cells to IC50 for recombinant full length Anopheles gambiae AChE1 expressed in baculovirus-infected Sf9 insect cells
In short: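 Ratio of the hAChE IC50 divided by the higher of the AgAChE1 or AaAChE1 IC50. Each IC50 came from an Ellman assay (1 mM acetylthiocholine, 0.2 mM DTNB, pH 7.4, 30 °C) with eight concentrations up to 1 mM, using 2-3 replicates.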

Acetylcholinesterase [9] = molecular target: Acetylcholinesterase (Anopheles gambiae, UniProt Q869C3, G122S); experiment: Inhibition of recombinant full length Anopheles gambiae AChE1 G122S mutant expressed in baculovirus-infected Sf9 insect cells using acetylthiocholine iodide as substrate measured over 60 secs by Ellman's method
Acetylcholinesterase [10] = molecular target: T1, Acetylcholinesterase; experiment: Inhibition of AChE1 in Anopheles gambiae head extract using acetylthiocholine iodide as substrate measured over 60 secs by Ellman's method
Acetylcholinesterase [11] = molecular target: T1, Acetylcholinesterase; experiment: Inhibition of AChE1 in Anopheles gambiae body extract using acetylthiocholine iodide as substrate measured over 60 secs by Ellman's method
Anopheles gambiae [12] = experiment: Insecticidal activity against five days old adult Anopheles gambiae Kisumu assessed as mortality at 0.01 nmol applied topically on upper part of pronotum after 24 hrs; assay type: functional
Anopheles gambiae [13] = experiment: Insecticidal activity against five days old adult Anopheles gambiae Kisumu assessed as mortality at 0.2 nmol applied topically on upper part of pronotum after 24 hrs; assay type: functional
Anopheles gambiae [14] = experiment: Insecticidal activity against five days old adult Anopheles gambiae Kisumu assessed as mortality at 1 nmol applied topically on upper part of pronotum after 24 hrs; assay type: functional
Aedes aegypti [15] = experiment: Insecticidal activity against 3rd instar larvae of Aedes aegypti Mombasa assessed as mortality at 50 uM administered via de-chlorinated tap water after 24 hrs; assay type: functional; in short: as §1
Aedes aegypti [16] = experiment: Insecticidal activity against 3rd instar larvae of Aedes aegypti Mombasa assessed as mortality at 300 uM administered via de-chlorinated tap water after 24 hrs; assay type: functional; in short: as §1
Aedes aegypti [17] = experiment: Insecticidal activity against 3rd instar larvae of Aedes aegypti Mombasa assessed as mortality at 500 uM administered via de-chlorinated tap water after 24 hrs; assay type: functional; in short: as §1
Anopheles gambiae [18] = experiment: Insecticidal activity against 3rd instar larvae of Anopheles gambiae Kisumu assessed as mortality at 50 uM administered via de-chlorinated tap water after 24 hrs; assay type: functional; in short: as §1
Anopheles gambiae [19] = experiment: Insecticidal activity against 3rd instar larvae of Anopheles gambiae Kisumu assessed as mortality at 300 uM administered via de-chlorinated tap water after 24 hrs; assay type: functional; in short: as §1
Anopheles gambiae [20] = experiment: Insecticidal activity against 3rd instar larvae of Anopheles gambiae Kisumu assessed as mortality at 500 uM administered via de-chlorinated tap water after 24 hrs; assay type: functional; in short: as §1
Aedes aegypti [21] = experiment: Insecticidal activity against five days old adult Aedes aegypti Mombasa assessed as mortality at 0.2 nmol applied topically on upper part of pronotum after 24 hrs; assay type: functional
Aedes aegypti [22] = experiment: Insecticidal activity against five days old adult Aedes aegypti Mombasa assessed as mortality at 1 nmol applied topically on upper part of pronotum after 24 hrs; assay type: functional
Anopheles gambiae [23] = experiment: Insecticidal activity against 3rd instar larvae of Anopheles gambiae Kisumu assessed as mortality at 50 uM administered via de-chlorinated tap water after 48 hrs; assay type: functional
Anopheles gambiae [24] = experiment: Insecticidal activity against 3rd instar larvae of Anopheles gambiae Kisumu assessed as mortality at 300 uM administered via de-chlorinated tap water after 48 hrs; assay type: functional
Anopheles gambiae [25] = experiment: Insecticidal activity against 3rd instar larvae of Anopheles gambiae Kisumu assessed as mortality at 500 uM administered via de-chlorinated tap water after 48 hrs; assay type: functional
Anopheles gambiae [26] = experiment: Insecticidal activity against five days old adult Anopheles gambiae Kisumu assessed as mortality at 0.1 mM applied topically on upper part of pronotum after 24 hrs (reference value: 0%); assay type: functional; settings: topical
Anopheles gambiae [27] = experiment: Insecticidal activity against five days old adult Anopheles gambiae Kisumu assessed as mortality at 2 mM applied topically on upper part of pronotum after 24 hrs (reference value: 3 to 17%); assay type: functional; settings: topical
Anopheles gambiae [28] = experiment: Insecticidal activity against five days old adult Anopheles gambiae Kisumu assessed as mortality at 10 mM applied topically on upper part of pronotum after 24 hrs (reference value: 8 to 16%); assay type: functional; settings: topical
Anopheles gambiae [29] = experiment: Insecticidal activity against five days old adult Anopheles gambiae Kisumu assessed as mortality at 10 mM applied topically on upper part of pronotum after 48 hrs (reference value: 14 to 22%); assay type: functional; settings: topical
Aedes aegypti [30] = experiment: Insecticidal activity against 3rd instar larvae of Aedes aegypti Mombasa assessed as mortality at 50 uM administered via de-chlorinated tap water after 48 hrs (reference value: 0 to 4%); assay type: functional
Aedes aegypti [31] = experiment: Insecticidal activity against 3rd instar larvae of Aedes aegypti Mombasa assessed as mortality at 300 uM administered via de-chlorinated tap water after 48 hrs (reference value: 0%); assay type: functional
Aedes aegypti [32] = experiment: Insecticidal activity against 3rd instar larvae of Aedes aegypti Mombasa assessed as mortality at 500 uM administered via de-chlorinated tap water after 48 hrs (reference value: 0 to 2%); assay type: functional
Aedes aegypti [33] = experiment: Insecticidal activity against five days old adult Aedes aegypti Mombasa assessed as mortality at 10 mM applied topically on upper part of pronotum after 24 hrs (reference value: 3 to 15%); assay type: functional; settings: topical
Aedes aegypti [34] = experiment: Insecticidal activity against five days old adult Aedes aegypti Mombasa assessed as mortality at 2 mM applied topically on upper part of pronotum after 48 hrs (reference value: 3 to 12%); assay type: functional; settings: topical
Aedes aegypti [35] = experiment: Insecticidal activity against five days old adult Aedes aegypti Mombasa assessed as mortality at 10 mM applied topically on upper part of pronotum after 48 hrs (reference value: 3 to 15%); assay type: functional; settings: topical

With `CNC(=O)Oc1ccccc1OC(C)C` [PROPOXUR] as the compound, how does the mortality at 25 µM (Anopheles gambiae [1]) read?
The mortality at 25 µM was 100%.

And the mortality at 25 µM (Anopheles gambiae [2])?
The mortality at 25 µM was 100%.

And the mortality (Anopheles gambiae [3])?
Its mortality is 100%.

With `COc1ccc(NC(=S)NCCN2CCOCC2)cc1Cl` as the compound, how does the mortality at 2000 µM (Aedes aegypti [4]) read?
The mortality at 2000 µM was 5%.

What about the pIC50 (Acetylcholinesterase [5]) of the same compound?
Its pIC50 is 6.92.

And the pIC50 [6]?
The pIC50 was 7.05.

What about the pIC50 (Acetylcholinesterase [7]) of the same compound?
The pIC50 was 4.85.

What about the Ratio IC50 [8] of the same compound?
The Ratio IC50 was 117.

What about the pIC50 (Acetylcholinesterase [9]) of the same compound?
The pIC50 was 4.08.

What about the pIC50 (Acetylcholinesterase [10]) of the same compound?
The pIC50 was 6.72.

And the pIC50 (Acetylcholinesterase [11])?
Its pIC50 is 6.82.

And the mortality (Anopheles gambiae [12])?
Its mortality is 0%.

What about the mortality (Anopheles gambiae [13]) of the same compound?
Its mortality is 22%.

And the mortality (Anopheles gambiae [14])?
The mortality was 70%.

And the mortality at 50 µM (Aedes aegypti [15])?
The mortality at 50 µM was 8%.

And the mortality at 300 µM (Aedes aegypti [16])?
Its mortality at 300 µM is 64%.

What about the mortality at 500 µM (Aedes aegypti [17]) of the same compound?
Its mortality at 500 µM is 97%.

And the mortality at 50 µM (Anopheles gambiae [18])?
Its mortality at 50 µM is 1%.

What about the mortality at 300 µM (Anopheles gambiae [19]) of the same compound?
The mortality at 300 µM was 100%.

What about the mortality at 500 µM (Anopheles gambiae [20]) of the same compound?
Its mortality at 500 µM is 100%.

What about the mortality (Aedes aegypti [21]) of the same compound?
The mortality was 5%.

And the mortality (Aedes aegypti [22])?
The mortality was 0%.

What about the mortality at 50 µM (Anopheles gambiae [23]) of the same compound?
The mortality at 50 µM was 3%.

And the mortality at 300 µM (Anopheles gambiae [24])?
Its mortality at 300 µM is 100%.

And the mortality at 500 µM (Anopheles gambiae [25])?
The mortality at 500 µM was 100%.

What about the mortality at 100 µM (Anopheles gambiae [26]) of the same compound?
The mortality at 100 µM was 0%.

And the mortality at 2000 µM (Anopheles gambiae [27])?
The mortality at 2000 µM was 22%.

What about the mortality at 10000 µM (Anopheles gambiae [28]) of the same compound?
Its mortality at 10000 µM is 72%.

And the mortality at 10000 µM (Anopheles gambiae [29])?
Its mortality at 10000 µM is 77%.

What about the mortality at 50 µM (Aedes aegypti [30]) of the same compound?
The mortality at 50 µM was 13%.

What about the mortality at 300 µM (Aedes aegypti [31]) of the same compound?
Its mortality at 300 µM is 80%.

What about the mortality at 500 µM (Aedes aegypti [32]) of the same compound?
Its mortality at 500 µM is 100%.

What about the mortality at 10000 µM (Aedes aegypti [33]) of the same compound?
Its mortality at 10000 µM is 3%.

And the mortality at 2000 µM (Aedes aegypti [34])?
The mortality at 2000 µM was 5%.

What about the mortality at 10000 µM (Aedes aegypti [35]) of the same compound?
Its mortality at 10000 µM is 10%.
